Only some compounds are listed: those with a hit (about 2.8% of all), similar ones and a draw of the others.
SF1 activator: activators of human SF-1, primary screen, cell-based, CHO-K1, Gal4-SF-1 LBD, luciferase luminescence. Steroidogenic factor 1 (Homo sapiens), Q13285. activation, % at 10 µM. actives 1.9% (n = 65,000). CHO-K1 Gal4-SF-1 LBD luciferase reporter; % increase over DMSO SF-1-specific signal;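 active = activation above the mean activation of all tested compounds plus 3 SD, cut at about 50% in these data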
Target sequence (Q13285 whole entry, looked up, the tested form may be a part): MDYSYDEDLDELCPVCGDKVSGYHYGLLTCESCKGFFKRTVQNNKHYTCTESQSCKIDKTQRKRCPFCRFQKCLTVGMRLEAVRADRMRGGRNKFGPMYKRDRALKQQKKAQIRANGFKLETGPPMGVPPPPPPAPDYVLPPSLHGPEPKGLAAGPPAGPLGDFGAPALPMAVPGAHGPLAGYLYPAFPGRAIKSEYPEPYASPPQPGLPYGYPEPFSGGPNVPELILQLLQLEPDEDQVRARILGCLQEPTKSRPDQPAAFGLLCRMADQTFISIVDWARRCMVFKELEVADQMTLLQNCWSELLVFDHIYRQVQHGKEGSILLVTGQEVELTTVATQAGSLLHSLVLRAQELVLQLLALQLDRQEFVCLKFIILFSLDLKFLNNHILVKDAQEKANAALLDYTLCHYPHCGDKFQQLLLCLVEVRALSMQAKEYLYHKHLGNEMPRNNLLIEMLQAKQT
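Material: CHO-K1 cells with Gal4–hSF-1 LBD chimera plus Gal4-driven luciferase / Input: 4,000 CHO-K1 cells per well / Incubation: compound exposure 20 h at 37 °C / Signal: luminescence read 15 min after SteadyLite luciferase reagent, after room-temperature equilibration / Read-out: percent activation versus DMSO / Benchmarks: DMSO negative control and −SF1 background wells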
HEK293 NFkB inh: inhibitors of PMA/ionomycin-induced NF-kB reporter, primary screen, antigen receptor NF-kB inhibitor project, cell-based, HEK-293 luciferase reporter, luminescence; HEK-293 NF-kB luciferase reporter; inhibition, % at 3 µM; actives 0.21% (n = 62,000); AID 465, 2006;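 active = inhibition above the mean of all tested compounds plus 3 SD, cut at about 40% in these data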
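System – HEK-293 cells with stable firefly luciferase reporter driven by four HIV NF-kB elements · Doses – one dose, 3 µM · Schedule – 1 h compound pre-incubation, 16 h PMA/ionomycin at 37 °C · Technique – luminescence from luciferase substrate reagent · Measure – percent inhibition normalized per plate to DMSO and reference-inhibitor controls · Replicates – tested once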
MT1-MMP txn act: MT1-MMP promoter reporter activation – cell-based, luciferase luminescence, primary screen; HT1080 MT1-MMP promoter luciferase reporter, overnight; active compounds read high; activation factor at 10 µM; actives 0.16% (n = 86,000); AID 750, 2007;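 active = activation factor of at least 2 for MT1-MMP transcription at 10 µM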
RORA act: activators of orphan receptor RORA, primary screen, cell-based, luminescence | Nuclear receptor ROR-alpha (Homo sapiens), P35398 | CHO-K1 Gal4-RORA LBD luciferase reporter; percent increase over mock-subtracted basal signal | activation, % at 10 µM | actives 1.5% (n = 65,000) | AID 560, 2006;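 active = activation above the mean of all tested compounds plus 3 SD, cut at about 49% in these data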
Jurkat viability: cytotoxicity toward Jurkat T cells, primary screen, cytotoxicity control, cell-based, Jurkat E6.1, 60K MLSMR library; Jurkat E6.1 viability, ATP luminescence, 48 h; inhibition, % at 4 µM; actives 1.2% (n = 56,000);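 active = inhibition above the mean inhibition of all tested compounds plus 3 SD, cut at about 28% in these data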
Large screens that a line does not name were inactive.

Cn1ccnc1SCC(=O)Nc1ccc(Oc2ccccc2)cc1	RORA act 60
O=C1CC(c2ccco2)Sc2nc3ccccc3n21 (centres undefined)	none
CN1Cc2cc(C(=O)c3cc(Cl)cc(CSc4ncccn4)c3O)cnc2NC1=O	Jurkat viability 98
CCOc1ccc(NC(=O)CN2CCN(CC(=O)Nc3ccc4c(c3)OCO4)CC2)cc1	none
CCOC(=O)N1CCC(NC(=O)c2ccc3c(c2)sc2nc(-c4ccccc4)cn23)CC1	RORA act 53 (no result: MT1-MMP txn act)
O=S(=O)(c1cccc(-c2nnc(SCc3nc4ccccc4s3)o2)c1)N1CCOCC1	none
CC(C)(C)NC(=O)Nc1ccc2nccnc2c1	RORA act 90
c1ccc(COc2ccc(OCCn3cncn3)cc2)cc1	SF1 activator 54.8
CN(C)c1ccc(C(=O)OCC(=O)c2cccs2)cc1	SF1 activator 52 (no result: Jurkat viability)
CCN(c1ccccc1)c1nc2ccsc2c(=O)s1	none (no result: Jurkat viability)
c1ccc(-c2csc(Nc3cccnc3)n2)nc1	SF1 activator 57
CC1CC(C)CN(c2ncnc3c2cnn3-c2ccc(Cl)cc2)C1 (centres undefined)	SF1 activator 70.8, RORA act 54.1
CC1CN(S(=O)(=O)c2ccc(NC(=O)c3cc(-c4ccccc4O)n[nH]3)cc2)CC(C)O1 (centres undefined)	Jurkat viability 53.8
O=C(N1CCOCC1)N1CCN(c2nc(-c3ccc(F)cc3)cs2)CC1	none
CC(C)Nc1ncnc2c1cnn2-c1ccccc1	none
O=C1/C(=C/c2cccnc2)Oc2cc(OS(=O)(=O)c3ccc(F)cc3)ccc21	none (no result: SF1 activator, HEK293 NFkB inh, RORA act, Jurkat viability)
O=C(NCCCn1ccnc1)c1ccc(Br)c(S(=O)(=O)N2CCOCC2)c1	none (no result: SF1 activator, HEK293 NFkB inh, RORA act, Jurkat viability)
COc1ccc(C(=O)CN2C(=O)c3ccccc3C2=O)c(OC)c1C	none
CC1(C)NC(=O)N(CC(O)COc2ccccc2C(=O)N2CCCCC2)C1=O (centres undefined)	none
O=C(CCc1ccccc1)Nc1ccc(Cl)cn1	SF1 activator 60.5, Jurkat viability 77.8
O=C(NCCN1CCOCC1)c1noc2c1CCc1ccccc1-2	RORA act 77
Cc1nnsc1C(=O)Nc1ccccc1Cl	none
Cc1ccc(-c2noc(CSc3ccccc3)n2)cc1	none (no result: SF1 activator, HEK293 NFkB inh, RORA act, Jurkat viability)
CC(C)(C)n1nnnc1C(c1cccnc1)N1CCN(c2ccccc2)CC1 (centres undefined)	none (no result: SF1 activator, HEK293 NFkB inh, RORA act, Jurkat viability)
Fc1ccccc1CSc1nc2ncccc2[nH]1	SF1 activator 51.1
COc1cc(NC(=O)CC(C)C)ccc1NC(=O)c1ccco1	RORA act 79.8
CCC(=O)c1ccc(OCC(O)CN2CCCCC2)cc1 (centres undefined)	none (no result: SF1 activator, HEK293 NFkB inh, RORA act, Jurkat viability)
OCCNc1nc(-c2ccccc2)c2ccccc2n1	none (no result: HEK293 NFkB inh, Jurkat viability)
CCN=C(NCC)SC1CC(=O)N(c2ccc(OC)cc2)C1=O (centres undefined)	none (no result: SF1 activator, HEK293 NFkB inh, RORA act, Jurkat viability)
CCn1c(SCc2nc3ccccc3s2)nnc1-c1ccccc1	none (no result: SF1 activator, HEK293 NFkB inh, RORA act, Jurkat viability)
CCN(CC)c1ccc2c(c1)C(=O)N(C)C2=O	none
COc1ccc(N(C(C)C(=O)NCc2ccco2)S(C)(=O)=O)cc1 (centres undefined)	none
CCCCSc1nnc(-c2ccccc2N)c(=O)[nH]1	RORA act 58
CC1CCC(NC(=O)Cn2ncc3ccccc32)CC1 (centres undefined)	SF1 activator 52
O=C(Cn1cnc2c(nnn2-c2ccccc2)c1=O)NCCc1ccccc1	none
CCC(=O)NCCc1cc2ccc(C)cc2[nH]c1=O	none
CCOC(=O)c1cnc(-c2ccccc2)nc1N	SF1 activator 63.8
CC(=NC1CCCCC1)C1=C(O)c2ccccc2C1=O	RORA act 88.1
CCOC(=O)N1CCN(c2c(NCc3cccs3)c(=O)c2=O)CC1	Jurkat viability 37
CC(=O)c1c(C)[nH]c(C(=O)NCCc2cccc(C)c2)c1C	SF1 activator 71.0
COc1ccc(CN(C(=O)c2cc3ccccc3oc2=O)C2CCCC2)cc1	none (no result: SF1 activator, HEK293 NFkB inh, RORA act, Jurkat viability)
Nc1nc(-c2ccccc2)cc(N2CCCCC2)n1	SF1 activator 74.7, Jurkat viability 78.2
CN(CC(=O)N1CCc2ccccc21)S(=O)(=O)c1cccs1	SF1 activator 55.1, RORA act 52.3 (no result: MT1-MMP txn act, Jurkat viability)
Brc1ccc(-c2cn3cccnc3n2)cc1	RORA act 53.0
Cc1nn(Cc2ccccc2Cl)c(C)c1C(=O)Nc1nnc(C2CC2)s1	HEK293 NFkB inh 52, Jurkat viability 47
Cc1c(Br)cc(C(=O)NCc2ccco2)c(C)c1C	none
CN(C)c1cccc(C(=O)Nc2cccc(F)c2)c1	SF1 activator 58
COc1ccc(NS(=O)(=O)c2cccc3cccnc23)cc1	none (no result: Jurkat viability)
Cc1nnc(NC(=O)NCN2C(=O)C3C4C=CC(C4)C3C2=O)s1 (centres undefined)	none
CC1=C(C(=O)OC(C)C)C(c2ccc(Br)s2)NC(=O)N1C (centres undefined)	none
COc1ccc(CC(=O)Nc2ccc(-c3nnc(-c4ccccc4)o3)cc2)cc1OC	none
O=c1c2cc3ccccc3n2cnn1Cc1ccccc1F	Jurkat viability 49.8
CC(C)CCN1CC(O)=C(c2nc3ccccc3[nH]2)C1=N	none (no result: SF1 activator, HEK293 NFkB inh, RORA act, Jurkat viability)
O=C(O)c1ccc(COc2ccccc2Cl)cc1	none
CCOC(=O)c1cnc(-c2ccccc2)nc1N(C)C	none (no result: SF1 activator, HEK293 NFkB inh, RORA act, Jurkat viability)
Cn1c(SCc2ccccc2F)nc2cccnc21	RORA act 80.1
COc1cccc(CN(C(=O)c2cc3ccccc3oc2=O)C2CC2)c1	RORA act 52
COc1ccc(CSc2nnnn2-c2ccccc2)cc1	none (no result: SF1 activator, HEK293 NFkB inh, RORA act, Jurkat viability)
COc1cccc(C(=O)Nc2cccc(NC(C)=O)c2)c1	none
c1ccc(OCCCCn2cnc3ccccc32)cc1	Jurkat viability 33
c1ccc(-n2ncc3c(NCc4cccs4)ncnc32)cc1	SF1 activator 51.1
CCC(=O)Nc1ccc(NC(=O)c2ccccc2Cl)nc1	none
O=C(OCC(=O)c1ccco1)c1ccc2ncsc2c1	none
c1ccc(-c2csc(N3CCCCCC3)n2)cc1	none
Nc1c(-c2ccc(Cl)cc2)nnn1-c1ccccc1	SF1 activator 61, RORA act 87 (no result: Jurkat viability)
O=C(Nc1cccc(F)c1)Nc1ccccn1	SF1 activator 61.6, RORA act 61.3 (no result: MT1-MMP txn act, Jurkat viability)
COc1ccc2c(c1OC)C(=O)OC2Nn1cncn1 (centres undefined)	none
Cc1ccc(-c2cc(C(=O)N3CCN(c4ncccn4)CC3)c3ccccc3n2)cc1	SF1 activator 54

Screening results from PubChem BioAssay.
